Results of several laboratories.
Compare with care: the assays were run in different laboratories.
Medium: plasma

Structure (SMILES)	test system	setting	AUC(0-inf)
CC(C)(Sc1ccncc1-c1ccc(C#N)c2ccccc12)C(=O)O	male human	oral, 20 mg, single dose, fed, healthy volunteers	415 ng·h/mL
C[C@@]1(c2cc(NC(=O)c3ccc(C#N)cn3)ccc2F)C=CSC(N)=N1	human	oral, 3 mg, single dose	259 ng·h/mL
CCCOc1ccc([C@H]2CNC(=O)N2c2ccc3[nH]cnc3c2)cc1	human	oral, 200 mg, single dose, fasted, healthy volunteers	2330 ng·h/mL
CC(C)[C@](O)(c1ccc2cc(OC(F)F)c(OC(F)F)cc2c1)c1c[nH]nn1	female human	oral, 750 mg, single dose	84600 ng·h/mL
CCc1nc2c(C)cc(N3CCN(CC(=O)N4CC(O)C4)CC3)cn2c1N(C)c1nc(-c2ccc(F)cc2)c(C#N)s1	human	oral, 600 mg, single dose, fasted, healthy volunteers	36600 ng·h/mL
CO[C@H]1CC[C@H](N2C(=O)CNc3ncc(-c4ccc(C(C)(C)O)nc4)nc32)CC1	human	oral, 7.5 mg, patients	353 ng·h/mL
CC(C)n1cc(C#N)c2cc(-n3cc(C(=O)O)cn3)ccc21	human	oral, 50 mg, single dose, fasted, healthy volunteers	7120 ng·h/mL
O=C(Nc1c(Cl)cncc1Cl)c1ccc(OC(F)F)c(OCC2CC2)c1	human	oral, 0.375 mg, single dose, fasted	48.7 ng·h/mL
CN(C)CCCNC(=O)/C(=C/CCCCC(=O)NO)COc1cccc2ccccc12	human	intravenous, 312.5 mg/m², single dose	72600 ng·h/mL
COc1ccc([C@@H]2CN(C(=O)[C@@H](O)CO)C[C@@]2(C)[C@@H](C)O)cc1OC1CN(c2ccc(C)cn2)C1	human	oral, 40 mg, single dose, healthy volunteers	9000 ng·h/mL
CC(C)(O)c1ccccc1-c1ccc2[nH]c(/C=C/c3ccc(C(F)(F)F)cc3)nc2c1	male human	oral, 5 mg, single dose, fasted	876 ng·h/mL
COc1ccc(-n2nc(C(N)=O)c3c2C(=O)N(c2ccc(N4CCCCC4=O)cc2)CC3)cc1	male human	oral, 10 mg, single dose	1630 ng·h/mL
Cn1cc(-c2ccc(S(=O)(=O)[C@@H]3C[C@@H](C(=O)NC4(C#N)CC4)N(C(=O)C4(C(F)(F)F)CC4)C3)c(C(F)(F)F)c2)cn1	human	oral, 3 mg, single dose, fasted, healthy volunteers	229 ng·h/mL
